Data: ChEMBL document CHEMBL4118021, “Studies of TAK1-centered polypharmacology with novel covalent TAK1 inhibitors” (Bioorg Med Chem, 2017)
The source made the active and inactive calls. The rule behind the calls is not given here.

Tests used:
[1] = biological target: Eukaryotic translation initiation factor 2A (Homo sapiens) (UniProt Q9BY44); assay: Binding affinity to EIF2A in human NCI-H23 cells at 1 uM by mass spectrometry based pull down assay; type: cell-based
[2] = biological target: Actin-related protein 2 (Homo sapiens) (UniProt P61160); assay: Binding affinity to ACTR2 in human NCI-H358 cells at 1 uM by mass spectrometry based pull down assay; type: cell-based
In short: (§1)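 NCI-H23 or NCI-H358 cells were grown and lysed. Lysates were incubated overnight at 4 °C with 1 μM biotinylated covalent probe or DMSO, then pulled down on streptavidin beads. Proteins were run on polyacrylamide gels and stained with Coomassie. Bands were excised, digested and identified by mass spectrometry.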

[3] = biological target: Cyclin-dependent kinase 4 (Homo sapiens) (UniProt P11802); assay: Binding affinity to CDK4 in human NCI-H358 cells at 1 uM by mass spectrometry based pull down assay; type: cell-based
Chain of Cyclin-dependent kinase 4 (Homo sapiens) (P11802 whole entry): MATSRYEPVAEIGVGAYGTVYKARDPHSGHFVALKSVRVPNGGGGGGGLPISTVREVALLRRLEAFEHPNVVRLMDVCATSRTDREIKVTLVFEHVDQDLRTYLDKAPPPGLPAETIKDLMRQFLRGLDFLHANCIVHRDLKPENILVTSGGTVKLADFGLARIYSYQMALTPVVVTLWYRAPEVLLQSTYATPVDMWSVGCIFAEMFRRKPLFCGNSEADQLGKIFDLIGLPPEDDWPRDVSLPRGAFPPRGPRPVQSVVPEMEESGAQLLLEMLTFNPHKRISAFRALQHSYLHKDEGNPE

[4] = biological target: Calponin-2 (Homo sapiens) (UniProt Q99439); assay: Binding affinity to CNN2 in human NCI-H23 cells at 1 uM by mass spectrometry based pull down assay; type: cell-based
Chain of Calponin-2 (Homo sapiens) (Q99439 whole entry): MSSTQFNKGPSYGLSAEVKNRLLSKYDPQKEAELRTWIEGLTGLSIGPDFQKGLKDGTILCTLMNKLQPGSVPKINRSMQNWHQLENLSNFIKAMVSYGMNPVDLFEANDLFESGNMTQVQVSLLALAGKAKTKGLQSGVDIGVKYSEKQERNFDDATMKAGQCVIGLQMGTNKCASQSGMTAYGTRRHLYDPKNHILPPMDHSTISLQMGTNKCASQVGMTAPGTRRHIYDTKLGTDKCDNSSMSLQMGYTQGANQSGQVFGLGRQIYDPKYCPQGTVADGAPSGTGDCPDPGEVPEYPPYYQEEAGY

[5] = biological target: T1, 80S Ribosome (Homo sapiens) (UniProt P08865+P42677+P62753+P15880+P23396+P61247+P62701+P22090+P46782+P62081+P62241+P46781+P46783+P62280+P25398+P62277+P62263+P62841+P62244+P62249+P08708+P62269+P39019+P60866+P63220+P62266+P62847+P62851+P62854+P62979+P62857+P62273+P62861+P39023+P36578+P46777+Q02878+P18124+P62424+P62917+P32969+P27635+P62906+P62913+P30050+P26373+P40429+P50914+P61313+P18621+Q07020+Q02543+P84098+P46778+P35268+P62829+P62750+P83731+P61254+P61353+P46776+P46779+P47914+P62888+P62899+P62910+P49207+P42766+P18077+Q9Y3U8+P83881+P61927+P61513+P63173+P62891+P62945+P05388+P05386); assay: Binding affinity to RPS25 in human NCI-H23 cells at 1 uM by mass spectrometry based pull down assay; type: cell-based
[6] = biological target: N-acetyl-D-glucosamine kinase (Homo sapiens) (UniProt Q9UJ70); assay: Binding affinity to NAGK in human NCI-H358 cells at 1 uM by mass spectrometry based pull down assay; type: cell-based
[7] = biological target: Heterogeneous nuclear ribonucleoproteins A2/B1 (Homo sapiens) (UniProt P22626); assay: Binding affinity to HNRNPA2B1 in human NCI-H23 cells at 1 uM by mass spectrometry based pull down assay; type: cell-based
Chain of Heterogeneous nuclear ribonucleoproteins A2/B1 (Homo sapiens) (P22626 whole entry): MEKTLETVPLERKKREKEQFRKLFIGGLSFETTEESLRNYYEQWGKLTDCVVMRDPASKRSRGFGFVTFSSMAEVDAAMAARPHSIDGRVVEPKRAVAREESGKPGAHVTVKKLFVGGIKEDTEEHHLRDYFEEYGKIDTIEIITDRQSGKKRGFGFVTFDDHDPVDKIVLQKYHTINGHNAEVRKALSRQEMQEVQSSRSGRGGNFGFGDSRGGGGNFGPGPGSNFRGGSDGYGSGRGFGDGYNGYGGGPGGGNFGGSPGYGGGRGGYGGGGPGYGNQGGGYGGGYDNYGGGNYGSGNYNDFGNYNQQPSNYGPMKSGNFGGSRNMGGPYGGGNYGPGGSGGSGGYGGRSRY

[8] = biological target: TGF-beta-activated kinase 1 and MAP3K7-binding protein 1 (Homo sapiens) (UniProt Q15750); assay: Binding affinity to TAB1 in human NCI-H358 cells at 1 uM by mass spectrometry based pull down assay; type: cell-based
Chain of TGF-beta-activated kinase 1 and MAP3K7-binding protein 1 (Homo sapiens) (Q15750 whole entry): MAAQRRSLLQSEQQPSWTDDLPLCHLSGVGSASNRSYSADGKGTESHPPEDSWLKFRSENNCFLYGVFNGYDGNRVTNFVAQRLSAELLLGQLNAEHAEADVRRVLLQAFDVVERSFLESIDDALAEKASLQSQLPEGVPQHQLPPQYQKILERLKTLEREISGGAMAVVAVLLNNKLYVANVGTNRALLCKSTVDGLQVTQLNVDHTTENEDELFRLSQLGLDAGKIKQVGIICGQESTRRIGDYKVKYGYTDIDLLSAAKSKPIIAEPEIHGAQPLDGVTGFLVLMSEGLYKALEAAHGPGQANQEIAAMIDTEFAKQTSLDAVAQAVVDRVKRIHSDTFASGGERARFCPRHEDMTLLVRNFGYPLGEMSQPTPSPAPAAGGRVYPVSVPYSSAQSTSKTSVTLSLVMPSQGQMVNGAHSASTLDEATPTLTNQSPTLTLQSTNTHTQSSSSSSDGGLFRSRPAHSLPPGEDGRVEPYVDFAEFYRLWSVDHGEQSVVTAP

[9] = biological target: T2, Dual specificity mitogen-activated protein kinase kinase 5 (Homo sapiens) (UniProt Q13163); assay: Binding affinity to MAP2K5 in human NCI-H23 cells at 1 uM by mass spectrometry based pull down assay; type: cell-based
T2 sequence (whole entry): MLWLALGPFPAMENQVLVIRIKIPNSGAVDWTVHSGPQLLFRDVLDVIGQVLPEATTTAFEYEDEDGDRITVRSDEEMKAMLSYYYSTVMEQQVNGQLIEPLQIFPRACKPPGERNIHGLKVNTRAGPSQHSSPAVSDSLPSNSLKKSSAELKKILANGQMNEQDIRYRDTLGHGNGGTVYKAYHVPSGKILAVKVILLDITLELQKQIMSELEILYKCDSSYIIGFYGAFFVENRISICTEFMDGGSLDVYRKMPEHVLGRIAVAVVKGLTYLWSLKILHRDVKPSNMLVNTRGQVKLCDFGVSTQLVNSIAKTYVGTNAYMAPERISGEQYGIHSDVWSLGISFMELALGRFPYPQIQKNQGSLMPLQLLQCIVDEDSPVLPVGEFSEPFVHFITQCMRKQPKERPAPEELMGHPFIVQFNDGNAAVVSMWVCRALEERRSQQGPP

Agrin (Homo sapiens) = Agrin (Homo sapiens) (UniProt O00468); assay: Binding affinity to AGRN in human NCI-H358 cells at 1 uM by mass spectrometry based pull down assay; type: cell-based; in short: as §1
[10] = biological target: Heterogeneous nuclear ribonucleoprotein U (Homo sapiens) (UniProt Q00839); assay: Binding affinity to HNRNPU in human NCI-H23 cells at 1 uM by mass spectrometry based pull down assay; type: cell-based
Chain of Heterogeneous nuclear ribonucleoprotein U (Homo sapiens) (Q00839 whole entry, the tested form may be a part): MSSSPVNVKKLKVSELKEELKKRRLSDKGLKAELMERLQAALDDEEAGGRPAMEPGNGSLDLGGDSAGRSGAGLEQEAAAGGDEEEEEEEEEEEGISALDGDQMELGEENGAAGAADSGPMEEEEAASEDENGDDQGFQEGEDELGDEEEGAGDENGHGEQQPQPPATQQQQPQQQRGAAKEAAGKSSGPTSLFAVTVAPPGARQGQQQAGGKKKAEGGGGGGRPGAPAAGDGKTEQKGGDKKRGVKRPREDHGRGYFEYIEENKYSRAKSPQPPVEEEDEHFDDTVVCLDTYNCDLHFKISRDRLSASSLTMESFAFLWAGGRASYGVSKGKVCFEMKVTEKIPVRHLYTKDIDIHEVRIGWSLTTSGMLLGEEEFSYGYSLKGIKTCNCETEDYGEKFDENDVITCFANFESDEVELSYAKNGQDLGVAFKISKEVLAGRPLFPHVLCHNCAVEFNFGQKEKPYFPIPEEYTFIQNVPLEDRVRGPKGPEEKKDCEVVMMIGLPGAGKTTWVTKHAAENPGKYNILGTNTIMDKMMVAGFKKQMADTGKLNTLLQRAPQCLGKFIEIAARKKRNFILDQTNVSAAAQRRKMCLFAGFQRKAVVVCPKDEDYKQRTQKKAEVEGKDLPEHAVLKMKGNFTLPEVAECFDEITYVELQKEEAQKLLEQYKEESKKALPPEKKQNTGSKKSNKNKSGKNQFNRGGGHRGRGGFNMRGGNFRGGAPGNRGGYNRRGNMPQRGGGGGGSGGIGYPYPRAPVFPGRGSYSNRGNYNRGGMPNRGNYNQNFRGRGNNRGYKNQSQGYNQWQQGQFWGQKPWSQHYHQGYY

[11] = biological target: YTH domain-containing family protein 2 (Homo sapiens) (UniProt Q9Y5A9); assay: Binding affinity to YTHDF2 in human NCI-H358 cells at 1 uM by mass spectrometry based pull down assay; type: cell-based
[12] = biological target: Adenylyltransferase and sulfurtransferase MOCS3 (Homo sapiens) (UniProt O95396); assay: Binding affinity to MOCS3 in human NCI-H23 cells at 1 uM by mass spectrometry based pull down assay; type: cell-based
Chain of Adenylyltransferase and sulfurtransferase MOCS3 (Homo sapiens) (O95396 whole entry): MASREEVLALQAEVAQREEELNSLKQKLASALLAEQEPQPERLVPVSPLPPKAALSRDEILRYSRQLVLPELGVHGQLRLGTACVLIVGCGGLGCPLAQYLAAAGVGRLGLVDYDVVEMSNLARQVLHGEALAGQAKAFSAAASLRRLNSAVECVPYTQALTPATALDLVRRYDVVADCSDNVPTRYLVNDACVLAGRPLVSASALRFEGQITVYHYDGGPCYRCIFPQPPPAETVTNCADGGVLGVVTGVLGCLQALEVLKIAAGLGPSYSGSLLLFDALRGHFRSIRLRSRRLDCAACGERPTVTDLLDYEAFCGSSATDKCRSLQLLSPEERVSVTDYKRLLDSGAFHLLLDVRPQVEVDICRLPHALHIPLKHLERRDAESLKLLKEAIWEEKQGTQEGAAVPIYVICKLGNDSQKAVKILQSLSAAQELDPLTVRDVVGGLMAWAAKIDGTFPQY

Caprin-1 (Homo sapiens) = Caprin-1 (Homo sapiens) (UniProt Q14444); assay: Binding affinity to CAPRIN1 in human NCI-H358 cells at 1 uM by mass spectrometry based pull down assay; type: cell-based
[13] = biological target: Thymidine kinase, cytosolic (Homo sapiens) (UniProt P04183); assay: Binding affinity to TK1 in human NCI-H358 cells at 1 uM by mass spectrometry based pull down assay; type: cell-based
[14] = biological target: Vesicle-fusing ATPase (Homo sapiens) (UniProt P46459); assay: Binding affinity to NSF in human NCI-H358 cells at 1 uM by mass spectrometry based pull down assay; type: cell-based
[15] = biological target: T1, 80S Ribosome (Homo sapiens); assay: Binding affinity to RPL31 in human NCI-H358 cells at 1 uM by mass spectrometry based pull down assay; type: cell-based
[16] = biological target: Ubiquitin-like modifier-activating enzyme 1 (Homo sapiens) (UniProt P22314); assay: Binding affinity to UBA1 in human NCI-H358 cells at 1 uM by mass spectrometry based pull down assay; type: cell-based
Chain of Ubiquitin-like modifier-activating enzyme 1 (Homo sapiens) (P22314 whole entry): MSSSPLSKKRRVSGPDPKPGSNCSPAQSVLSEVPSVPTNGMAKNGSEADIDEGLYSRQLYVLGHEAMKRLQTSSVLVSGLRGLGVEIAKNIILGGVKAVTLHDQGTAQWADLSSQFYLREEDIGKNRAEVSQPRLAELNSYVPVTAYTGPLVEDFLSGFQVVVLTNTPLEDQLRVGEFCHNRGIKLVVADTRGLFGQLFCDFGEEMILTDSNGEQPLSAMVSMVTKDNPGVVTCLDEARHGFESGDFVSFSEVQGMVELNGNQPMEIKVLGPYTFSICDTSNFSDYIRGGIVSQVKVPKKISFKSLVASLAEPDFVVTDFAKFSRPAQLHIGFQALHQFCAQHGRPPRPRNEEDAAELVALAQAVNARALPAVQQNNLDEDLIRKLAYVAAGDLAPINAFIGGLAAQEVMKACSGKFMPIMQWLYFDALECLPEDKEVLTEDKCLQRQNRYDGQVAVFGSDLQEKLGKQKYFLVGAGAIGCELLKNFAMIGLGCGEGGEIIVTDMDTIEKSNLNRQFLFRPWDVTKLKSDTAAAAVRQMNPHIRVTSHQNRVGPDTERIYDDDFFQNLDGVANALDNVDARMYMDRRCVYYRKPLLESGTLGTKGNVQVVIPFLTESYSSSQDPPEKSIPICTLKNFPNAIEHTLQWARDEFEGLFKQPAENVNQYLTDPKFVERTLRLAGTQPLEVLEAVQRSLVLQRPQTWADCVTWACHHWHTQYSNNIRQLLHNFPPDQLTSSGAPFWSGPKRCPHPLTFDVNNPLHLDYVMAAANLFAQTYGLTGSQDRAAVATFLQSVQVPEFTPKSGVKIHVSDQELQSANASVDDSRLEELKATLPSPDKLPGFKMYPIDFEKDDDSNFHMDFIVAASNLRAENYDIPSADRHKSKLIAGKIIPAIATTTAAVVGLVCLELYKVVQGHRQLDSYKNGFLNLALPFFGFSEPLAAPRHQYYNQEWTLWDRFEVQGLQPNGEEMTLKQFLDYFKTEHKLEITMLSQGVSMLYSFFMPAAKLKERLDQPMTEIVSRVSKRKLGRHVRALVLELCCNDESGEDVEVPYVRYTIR

[17] = biological target: Protein disulfide-isomerase A3 (Homo sapiens) (UniProt P30101); assay: Binding affinity to PDIA3 in human NCI-H358 cells at 1 uM by mass spectrometry based pull down assay; type: cell-based
[18] = biological target: Tropomyosin alpha-1 chain (Homo sapiens) (UniProt P09493); assay: Binding affinity to TPM1 in human NCI-H358 cells at 1 uM by mass spectrometry based pull down assay; type: cell-based
[19] = biological target: Large ribosomal subunit protein bL12m (Homo sapiens) (UniProt P52815); assay: Binding affinity to MRPL12 in human NCI-H358 cells at 1 uM by mass spectrometry based pull down assay; type: cell-based
[20] = biological target: Cyclin-dependent kinase-like 2 (Homo sapiens) (UniProt Q92772); assay: Inhibition of human CDKL2 (1 to 327 residues) expressed in bacterial expression system assessed as enzyme activity at 1 uM by KINOMEScan assay relative to control; parameters: scale not given: the % may be the effect or the level left
Chain of Cyclin-dependent kinase-like 2 (Homo sapiens) (Q92772 whole entry, the tested form may be a part): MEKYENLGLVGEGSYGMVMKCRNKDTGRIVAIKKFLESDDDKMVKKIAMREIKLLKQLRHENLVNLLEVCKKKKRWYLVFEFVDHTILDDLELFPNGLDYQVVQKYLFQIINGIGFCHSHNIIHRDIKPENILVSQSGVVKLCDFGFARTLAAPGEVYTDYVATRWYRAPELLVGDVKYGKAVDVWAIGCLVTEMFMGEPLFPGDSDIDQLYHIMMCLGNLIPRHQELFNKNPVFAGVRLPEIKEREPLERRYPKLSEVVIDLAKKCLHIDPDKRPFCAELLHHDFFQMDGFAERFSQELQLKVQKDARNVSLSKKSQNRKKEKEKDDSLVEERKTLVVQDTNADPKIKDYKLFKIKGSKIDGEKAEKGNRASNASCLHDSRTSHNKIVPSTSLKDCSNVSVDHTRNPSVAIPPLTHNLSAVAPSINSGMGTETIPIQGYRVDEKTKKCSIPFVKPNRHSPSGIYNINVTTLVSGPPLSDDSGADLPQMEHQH
In short: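 In vitro ATP-site competition binding assay (KinomeScan) across a panel of 456 kinases. Compound was tested at 1 and 10 μM. The read-out is the binding inhibition score relative to control.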

Chain of Eukaryotic translation initiation factor 2A (Homo sapiens) (Q9BY44 whole entry): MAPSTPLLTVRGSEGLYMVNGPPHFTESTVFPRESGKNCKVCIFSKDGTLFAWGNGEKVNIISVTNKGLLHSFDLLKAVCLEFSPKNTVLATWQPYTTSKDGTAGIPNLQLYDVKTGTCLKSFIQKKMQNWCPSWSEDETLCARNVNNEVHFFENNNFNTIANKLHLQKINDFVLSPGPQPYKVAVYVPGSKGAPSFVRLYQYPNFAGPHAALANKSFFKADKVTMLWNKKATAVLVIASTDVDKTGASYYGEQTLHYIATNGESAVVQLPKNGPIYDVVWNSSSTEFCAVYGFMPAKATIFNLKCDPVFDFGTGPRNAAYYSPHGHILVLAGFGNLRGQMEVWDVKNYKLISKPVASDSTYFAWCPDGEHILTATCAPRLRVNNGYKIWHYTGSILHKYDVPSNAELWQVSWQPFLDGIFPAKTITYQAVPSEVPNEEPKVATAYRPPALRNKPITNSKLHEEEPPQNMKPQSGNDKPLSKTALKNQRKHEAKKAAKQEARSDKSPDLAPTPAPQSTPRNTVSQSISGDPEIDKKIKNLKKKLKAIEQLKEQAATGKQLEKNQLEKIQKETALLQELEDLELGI

C=CC(=O)Nc1ccccc1Nc1nc(Nc2ccc(N3CCN(CCOCCOCCOCCNC(=O)CCCC[C@@H]4SC[C@@H]5NC(=O)N[C@@H]54)CC3)cc2)ncc1Cl
Activity [1]: Active
Activity [2]: Active
Activity [3]: Active
Activity [4]: Active
Activity [5]: Active
Activity [6]: Active
Activity [7]: Active
Activity [8]: Active
Activity [9]: Active
Activity (Agrin (Homo sapiens)): Active
Activity [10]: Active
Activity [11]: Active
Activity [12]: Active
Activity (Caprin-1 (Homo sapiens)): Active
Activity [13]: Active
Activity [14]: Active
Activity [15]: Active
Activity [16]: Active
Activity [17]: Active
Activity [18]: Active
Activity [19]: Active

COc1cc(O)c2c(c1)/C=C/C[C@H](O)[C@H](O)C(=O)/C=C\C[C@H](C)OC2=O
Activity [20]: 76%
